In ChEMBL document CHEMBL4261600 (Eur J Med Chem, 2018):
Calls of active or inactive are those of the source.

Experiments:
[1] = system: Receptor-type tyrosine-protein kinase FLT3 (Homo sapiens), P36888 [D835Y]; experiment: Binding affinity to human partial length FLT3 D835Y mutant (Q580 to Y969 residues) expressed in bacterial expression system assessed as remaining unbound target protein level at 1000 nM by Kinomescan method relative to control
Outline: (§1)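 KINOMEscan competition-binding profiling across the panel of 468 kinases and mutants, with inhibitor tested at 1 μM. Binding is expressed as percent of control, with DMSO as the reference control.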

[2] = MRT (0 to infinity) in beagle dog at 10 mg/kg, po by LC-MS/MS analysis; format: ADME, organism-based, Canis lupus familiaris; conditions: in vivo
[3] = target: Ankyrin repeat and protein kinase domain-containing protein 1 (Homo sapiens) (UniProt Q8NFD2); experiment: Binding affinity to wild-type human partial length ANKK1 (M1 to A305 residues) expressed in mammalian expression system assessed as remaining unbound target protein level at 1000 nM by Kinomescan method relative to control
Outline: (§2)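 Profiled in a KINOMEscan binding panel with the inhibitor at a single concentration of 1 μM. Binding to each kinase was read out as percent of control, relative to a DMSO control. Strong binders were defined as those with a percent control value below 1.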

[4] = target: Tyrosine-protein kinase TXK (Homo sapiens) (UniProt P42681); experiment: Binding affinity to wild-type human partial length TXK (L238 to W527 residues) expressed in bacterial expression system assessed as remaining unbound target protein level at 1000 nM by Kinomescan method relative to control
[5] = system: Phosphatidylinositol 4,5-bisphosphate 3-kinase catalytic subunit alpha isoform (Homo sapiens), P42336 [E542K]; experiment: Binding affinity to human partial length PIK3CA E542K mutant (R108 to N1068 residues) expressed in mammalian expression system assessed as remaining unbound target protein level at 1000 nM by Kinomescan method relative to control; outline: as §1
Phosphatidylinositol 4,5-bisphosphate 3-kinase catalytic subunit alpha isoform (Homo sapiens), P42336 [E542K], sequence (P42336 whole entry E542K, the tested form may be a part, canonical isoform): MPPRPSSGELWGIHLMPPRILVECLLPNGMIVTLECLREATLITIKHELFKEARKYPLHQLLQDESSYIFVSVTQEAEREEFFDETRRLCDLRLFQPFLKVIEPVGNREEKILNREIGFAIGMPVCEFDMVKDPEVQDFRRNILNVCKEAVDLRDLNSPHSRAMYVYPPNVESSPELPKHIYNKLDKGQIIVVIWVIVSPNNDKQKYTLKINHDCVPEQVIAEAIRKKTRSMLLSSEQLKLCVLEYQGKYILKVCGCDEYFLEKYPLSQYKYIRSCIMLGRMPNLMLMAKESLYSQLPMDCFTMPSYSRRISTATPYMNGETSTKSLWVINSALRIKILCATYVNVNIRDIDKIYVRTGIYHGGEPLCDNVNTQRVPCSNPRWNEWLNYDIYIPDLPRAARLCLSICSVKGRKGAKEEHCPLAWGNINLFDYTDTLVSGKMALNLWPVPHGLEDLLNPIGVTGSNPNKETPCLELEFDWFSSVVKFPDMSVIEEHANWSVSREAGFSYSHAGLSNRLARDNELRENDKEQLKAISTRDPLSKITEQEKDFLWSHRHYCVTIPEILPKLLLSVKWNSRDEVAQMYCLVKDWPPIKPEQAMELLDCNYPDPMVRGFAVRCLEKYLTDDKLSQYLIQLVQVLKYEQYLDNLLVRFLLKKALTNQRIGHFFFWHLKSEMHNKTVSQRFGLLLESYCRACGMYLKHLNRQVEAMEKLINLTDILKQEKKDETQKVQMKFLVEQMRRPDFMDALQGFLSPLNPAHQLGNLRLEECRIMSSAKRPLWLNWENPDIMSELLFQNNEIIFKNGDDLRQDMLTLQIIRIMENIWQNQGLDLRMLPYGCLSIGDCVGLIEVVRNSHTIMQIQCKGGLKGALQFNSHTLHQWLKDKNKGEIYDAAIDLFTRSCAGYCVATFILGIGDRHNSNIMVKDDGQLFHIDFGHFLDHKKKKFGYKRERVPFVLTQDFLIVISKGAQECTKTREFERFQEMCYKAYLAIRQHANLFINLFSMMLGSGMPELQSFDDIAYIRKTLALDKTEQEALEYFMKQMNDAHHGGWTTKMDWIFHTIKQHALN

[6] = target: Inhibitor of nuclear factor kappa-B kinase subunit alpha (Homo sapiens) (UniProt O15111); experiment: Binding affinity to wild-type human full length IKK-alpha (M1 to E745 residues) expressed in mammalian expression system assessed as remaining unbound target protein level at 1000 nM by Kinomescan method relative to control
Inhibitor of nuclear factor kappa-B kinase subunit alpha (Homo sapiens), sequence (O15111 whole entry, the tested form may be a part): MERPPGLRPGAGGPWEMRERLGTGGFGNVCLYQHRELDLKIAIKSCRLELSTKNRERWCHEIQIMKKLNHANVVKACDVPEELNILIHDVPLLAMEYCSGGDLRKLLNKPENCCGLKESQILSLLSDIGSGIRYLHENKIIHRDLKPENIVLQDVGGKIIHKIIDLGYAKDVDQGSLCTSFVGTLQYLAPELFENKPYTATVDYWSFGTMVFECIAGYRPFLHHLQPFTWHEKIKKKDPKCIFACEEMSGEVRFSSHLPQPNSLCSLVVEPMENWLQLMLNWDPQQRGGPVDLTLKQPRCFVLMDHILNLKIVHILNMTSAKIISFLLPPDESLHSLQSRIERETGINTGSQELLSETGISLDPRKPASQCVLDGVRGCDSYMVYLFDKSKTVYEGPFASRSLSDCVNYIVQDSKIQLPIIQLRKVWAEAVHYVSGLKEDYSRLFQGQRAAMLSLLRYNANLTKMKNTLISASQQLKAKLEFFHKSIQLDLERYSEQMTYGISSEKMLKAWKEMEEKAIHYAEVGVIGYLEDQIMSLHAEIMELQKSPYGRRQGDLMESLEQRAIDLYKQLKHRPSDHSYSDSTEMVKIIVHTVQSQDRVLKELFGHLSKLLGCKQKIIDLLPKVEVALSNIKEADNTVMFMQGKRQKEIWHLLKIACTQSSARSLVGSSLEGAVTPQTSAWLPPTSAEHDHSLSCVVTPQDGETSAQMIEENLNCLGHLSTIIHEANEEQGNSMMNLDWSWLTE
Outline: (§3)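 Single-point competition binding screen across a panel of 468 kinases and mutants, with the inhibitor at 1 μM. Binding is read out as percent of a DMSO control, and targets below 1 percent control were classed as strong binders.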

[7] = target: Tyrosine-protein kinase BTK (Homo sapiens) (UniProt Q06187); experiment: Binding affinity to wild-type human full length BTK (M1 to S659 residues) expressed in mammalian expression system assessed as remaining unbound target protein level at 1000 nM by Kinomescan method relative to control; outline: as §3
Tyrosine-protein kinase BTK (Homo sapiens), sequence (Q06187 whole entry, the tested form may be a part): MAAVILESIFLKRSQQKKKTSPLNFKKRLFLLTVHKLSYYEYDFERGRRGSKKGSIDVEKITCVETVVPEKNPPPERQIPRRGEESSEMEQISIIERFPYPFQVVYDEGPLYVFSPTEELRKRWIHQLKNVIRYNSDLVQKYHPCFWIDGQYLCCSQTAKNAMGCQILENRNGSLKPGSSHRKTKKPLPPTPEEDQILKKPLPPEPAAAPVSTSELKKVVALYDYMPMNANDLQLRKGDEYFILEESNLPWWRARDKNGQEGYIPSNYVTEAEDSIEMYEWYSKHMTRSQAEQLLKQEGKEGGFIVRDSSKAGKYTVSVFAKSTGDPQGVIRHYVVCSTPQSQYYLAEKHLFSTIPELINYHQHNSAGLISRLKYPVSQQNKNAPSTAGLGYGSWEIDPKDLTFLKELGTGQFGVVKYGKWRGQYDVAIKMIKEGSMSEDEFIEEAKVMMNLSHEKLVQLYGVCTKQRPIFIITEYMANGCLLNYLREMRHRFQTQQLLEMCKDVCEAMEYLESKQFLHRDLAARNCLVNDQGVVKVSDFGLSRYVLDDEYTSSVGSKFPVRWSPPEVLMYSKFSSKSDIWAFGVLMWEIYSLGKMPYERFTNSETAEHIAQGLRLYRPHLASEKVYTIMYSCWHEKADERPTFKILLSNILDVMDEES

[8] = target: Serine/threonine-protein kinase Chk2 (Homo sapiens) (UniProt O96017); experiment: Binding affinity to wild-type human partial length CHEK2 (S253 to E574 residues) expressed in bacterial expression system assessed as remaining unbound target protein level at 1000 nM by Kinomescan method relative to control
Serine/threonine-protein kinase Chk2 (Homo sapiens), sequence (O96017 whole entry, the tested form may be a part): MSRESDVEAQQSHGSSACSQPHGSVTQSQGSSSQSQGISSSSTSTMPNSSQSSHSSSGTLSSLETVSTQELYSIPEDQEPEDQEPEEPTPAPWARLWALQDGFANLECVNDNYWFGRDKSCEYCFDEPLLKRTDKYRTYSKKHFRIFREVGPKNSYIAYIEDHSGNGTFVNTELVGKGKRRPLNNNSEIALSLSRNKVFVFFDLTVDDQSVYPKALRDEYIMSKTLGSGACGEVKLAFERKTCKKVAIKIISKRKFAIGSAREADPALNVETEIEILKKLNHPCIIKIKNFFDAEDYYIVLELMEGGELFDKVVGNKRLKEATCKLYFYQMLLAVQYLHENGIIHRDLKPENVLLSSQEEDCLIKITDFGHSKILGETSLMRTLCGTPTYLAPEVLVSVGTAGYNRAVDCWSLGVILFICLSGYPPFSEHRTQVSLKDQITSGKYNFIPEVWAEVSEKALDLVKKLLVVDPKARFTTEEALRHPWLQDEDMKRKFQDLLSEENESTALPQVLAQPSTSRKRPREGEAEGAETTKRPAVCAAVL

MV4-11 = experiment: Antitumor activity against human MV4-11 cells xenografted in nu/nu mouse assessed as tumor growth inhibition at 10 mg/kg, po administered via gavage for 21 days measured on day 21 post last dose; format: functional, organism-based
Outline: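 Female nu/nu mice, five weeks old, implanted subcutaneously in the right flank with 5 million MV4-11 cells in PBS/Matrigel 1:1. Daily oral gavage in 0.5% methylcellulose/0.4% Tween80 started at tumor volume 200–400 mm³, 10, 20 or 30 mg/kg/day or vehicle, 5 mice per group. Tumor volume (W²×L)/2 and body weight measured daily; mean ± SEM.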

[9] = target: Myosin light chain kinase (Homo sapiens) (UniProt Q32MK0); experiment: Binding affinity to wild-type human partial length MLCK (D488 to K800 residues) expressed in bacterial expression system assessed as remaining unbound target protein level at 1000 nM by Kinomescan method relative to control
[10] = target: Ribosomal protein S6 kinase alpha-2 (Homo sapiens) (UniProt Q15349); experiment: Binding affinity to wild-type human partial length C-terminal RSK3 kinase domain 2 (V403 to K700 residues) expressed in bacterial expression system assessed as remaining unbound target protein level at 1000 nM by Kinomescan method relative to control; outline: as §2
Ribosomal protein S6 kinase alpha-2 (Homo sapiens), sequence (Q15349 whole entry, the tested form may be a part): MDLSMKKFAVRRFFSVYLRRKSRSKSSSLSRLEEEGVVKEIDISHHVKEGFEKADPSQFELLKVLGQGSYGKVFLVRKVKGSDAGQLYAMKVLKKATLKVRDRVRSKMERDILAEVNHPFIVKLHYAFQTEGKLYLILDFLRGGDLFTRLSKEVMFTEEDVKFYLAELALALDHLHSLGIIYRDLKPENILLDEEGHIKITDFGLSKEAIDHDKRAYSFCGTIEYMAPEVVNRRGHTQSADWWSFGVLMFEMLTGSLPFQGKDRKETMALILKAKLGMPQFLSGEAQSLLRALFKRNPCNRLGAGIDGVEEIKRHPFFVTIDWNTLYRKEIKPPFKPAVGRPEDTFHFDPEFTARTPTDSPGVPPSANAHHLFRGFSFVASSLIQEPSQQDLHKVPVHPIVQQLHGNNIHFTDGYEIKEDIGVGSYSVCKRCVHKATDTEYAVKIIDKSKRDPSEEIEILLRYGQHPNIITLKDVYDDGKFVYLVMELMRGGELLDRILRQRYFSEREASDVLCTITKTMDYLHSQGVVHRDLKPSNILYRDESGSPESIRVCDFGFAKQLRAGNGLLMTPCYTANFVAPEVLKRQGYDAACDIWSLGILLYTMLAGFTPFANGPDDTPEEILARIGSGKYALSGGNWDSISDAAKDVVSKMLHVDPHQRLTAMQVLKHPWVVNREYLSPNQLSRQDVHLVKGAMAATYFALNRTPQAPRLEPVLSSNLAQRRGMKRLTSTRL

[11] = target: Ephrin type-B receptor 1 (Homo sapiens) (UniProt P54762); experiment: Binding affinity to wild-type human partial length EPHB1 (P589 to T911 residues) expressed in bacterial expression system assessed as remaining unbound target protein level at 1000 nM by Kinomescan method relative to control
[12] = target: Macrophage-stimulating protein receptor (Homo sapiens) (UniProt Q04912); experiment: Binding affinity to wild-type human partial length MST1R (I1057 to L1363 residues) expressed in bacterial expression system assessed as remaining unbound target protein level at 1000 nM by Kinomescan method relative to control
Homo sapiens = species on record: Homo sapiens; experiment: Induction of apoptosis in human MEC1 cells assessed as decrease in c-MYC level after 2 hrs by immunoblotting analysis; format: functional, cell-based
[13] = target: Serine/threonine-protein kinase mTOR (Homo sapiens) (UniProt P42345); experiment: Binding affinity to wild-type human partial length MTOR (L1382 to W2549 residues) expressed in mammalian expression system assessed as remaining unbound target protein level at 1000 nM by Kinomescan method relative to control
[14] = target: Serine/threonine-protein kinase/endoribonuclease IRE1 (Homo sapiens) (UniProt O75460); experiment: Binding affinity to wild-type human partial length ERN1 (S551 to E852 residues) expressed in mammalian expression system assessed as remaining unbound target protein level at 1000 nM by Kinomescan method relative to control
Outline: (§4)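 KINOMEscan binding panel of 468 kinases/mutants. Inhibitor was tested at a single concentration of 1 μM. Binding is reported as percent of control, defined relative to a DMSO control.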

[15] = target: Mitogen-activated protein kinase kinase kinase 6 (Homo sapiens) (UniProt O95382); experiment: Binding affinity to wild-type human partial length ASK2 (M278 to R972 residues) expressed in mammalian expression system assessed as remaining unbound target protein level at 1000 nM by Kinomescan method relative to control
Mitogen-activated protein kinase kinase kinase 6 (Homo sapiens), sequence (O95382 whole entry, the tested form may be a part): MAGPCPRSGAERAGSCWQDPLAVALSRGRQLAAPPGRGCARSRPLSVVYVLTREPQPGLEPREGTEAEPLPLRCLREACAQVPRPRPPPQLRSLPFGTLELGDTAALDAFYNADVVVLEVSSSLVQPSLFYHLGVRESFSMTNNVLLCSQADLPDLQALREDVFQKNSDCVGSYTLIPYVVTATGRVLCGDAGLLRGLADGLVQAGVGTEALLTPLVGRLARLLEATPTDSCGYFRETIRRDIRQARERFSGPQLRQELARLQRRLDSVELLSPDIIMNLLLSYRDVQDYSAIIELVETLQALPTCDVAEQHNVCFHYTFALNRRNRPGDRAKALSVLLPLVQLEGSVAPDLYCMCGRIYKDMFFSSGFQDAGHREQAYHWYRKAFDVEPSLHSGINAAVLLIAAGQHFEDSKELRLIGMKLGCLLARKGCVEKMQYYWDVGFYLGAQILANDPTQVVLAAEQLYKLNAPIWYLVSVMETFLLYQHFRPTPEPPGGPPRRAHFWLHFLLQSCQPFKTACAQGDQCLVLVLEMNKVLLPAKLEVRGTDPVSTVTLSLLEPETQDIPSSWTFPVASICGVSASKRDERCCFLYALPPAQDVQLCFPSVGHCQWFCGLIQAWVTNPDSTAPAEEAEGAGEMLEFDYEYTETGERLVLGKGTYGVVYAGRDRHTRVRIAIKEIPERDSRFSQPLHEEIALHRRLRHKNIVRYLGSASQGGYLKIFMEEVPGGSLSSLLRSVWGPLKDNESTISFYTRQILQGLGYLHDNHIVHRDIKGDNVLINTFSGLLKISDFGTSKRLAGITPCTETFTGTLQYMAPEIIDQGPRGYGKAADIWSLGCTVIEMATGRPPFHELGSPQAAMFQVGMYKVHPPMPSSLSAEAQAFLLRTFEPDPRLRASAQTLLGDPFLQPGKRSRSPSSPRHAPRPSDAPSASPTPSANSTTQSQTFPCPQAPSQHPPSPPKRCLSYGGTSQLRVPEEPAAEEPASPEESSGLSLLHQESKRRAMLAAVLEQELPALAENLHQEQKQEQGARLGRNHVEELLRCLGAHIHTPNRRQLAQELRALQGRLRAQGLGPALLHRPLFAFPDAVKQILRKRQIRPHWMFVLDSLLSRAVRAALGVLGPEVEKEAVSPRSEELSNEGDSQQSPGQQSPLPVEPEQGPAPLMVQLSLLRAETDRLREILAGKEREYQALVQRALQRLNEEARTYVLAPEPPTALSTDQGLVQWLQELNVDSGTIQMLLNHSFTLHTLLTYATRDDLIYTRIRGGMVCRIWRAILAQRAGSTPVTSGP
Outline: (§5)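 KINOMEscan competition binding profile across a panel of 468 kinases and mutants, with the inhibitor tested at a single concentration of 1 μM. Binding is reported as percent of control, meaning signal relative to a DMSO control.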

[16] = target: Citron Rho-interacting kinase (Homo sapiens) (UniProt O14578); experiment: Binding affinity to wild-type human partial length CIT (M68 to E432 residues) expressed in bacterial expression system assessed as remaining unbound target protein level at 1000 nM by Kinomescan method relative to control; outline: as §5
[17] = target: Tyrosine-protein kinase CSK (Homo sapiens) (UniProt P41240); experiment: Binding affinity to wild-type human full length CSK (M1 to L450 residues) expressed in bacterial expression system assessed as remaining unbound target protein level at 1000 nM by Kinomescan method relative to control
Outline: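 KINOMEscan competitive binding profile at 1 μM inhibitor. Remaining target binding reported as percent of DMSO control.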

[18] = target: Fibroblast growth factor receptor 2 (Homo sapiens) (UniProt P21802); experiment: Binding affinity to wild-type human partial length FGFR2 (D457 to E769 residues) expressed in bacterial expression system assessed as remaining unbound target protein level at 1000 nM by Kinomescan method relative to control; outline: as §4

Compound: COCCN[C@H]1CC[C@H](Nc2cc(-c3csc(NCC4(C#N)CCOCC4)n3)c(Cl)cn2)CC1
- Activity [1]: 100%
- MRT inf [2]: 29.2 h
- Activity [3]: 100%
- Activity [4]: 90%
- Activity [5]: 96%
- Activity [6]: 89%
- Activity [7]: 100%
- Activity [8]: 90%
- TGI (MV4-11): inactive
- Activity [9]: 100%
- Activity [10]: 92%
- Activity [11]: 88%
- Activity [12]: 92%
- Activity (Homo sapiens): Dose-dependent effect
- Activity [13]: 90%
- Activity [14]: 61%
- Activity [15]: 86%
- Activity [16]: 23%
- Activity [17]: 95%
- Activity [18]: 93%
